Source: PMC2234573 (The Journal of General Physiology, 2004)
“And” between values parts separate entries of the source, which are not always exact repeats. Identical values can stand only once. Like-named read-outs stand apart in the source and are kept apart here. Values belong to the molecule of their own block, whether it stands above or below them.

Legend:
[1] = tested on: Ca^2+- and ATP-sensitive nonselective cation channels (CA-NSCs); assay type: biochemical, rat; settings: for Effect on the i([DV]) dose response curve (in words): 1 mM nucleotide
Procedure, shortened: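 Inside-out patches from rat brain capillary endothelial cells, cultured 5–6 d, at 25°C. Pipette: 140 mM NaCl, 30 μM benzamil, pH 7.4. Bath: 140 mM KCl or NMDG-Cl, pH 7.1, plus 1 mM CaCl2. i(V) is recorded ± 70 μM DV. KCl data get linear fits; NMDG data get GHK fits with asymptotic negative-potential slope. Currents at −40 mV ± 1 mM nucleotide are normalized to in-patch control and Hill-fitted.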

[2] = tested on: Ca^2+- and ATP-sensitive nonselective cation channels (CA-NSCs); experiment: Ensemble fitting of kinetic binding models to the dose response curves; assay type: biochemical, rat; settings: noncompetitive model with allosteric destabilization, one subunit
Procedure, shortened: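 Custom software ensemble-fits the two-ligand extensions of a reversible-binding scheme to 18 normalized dose response curves (Po, opening and closing rates) from inside-out patches. Error function is summed squared differences between predicted and measured values. Open-state Kds are constrained by microscopic reversibility. Unliganded opening rate is fixed at its average (−40 mV, 1 mM cytosolic Ca2+).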

[3] = tested on: CA-NSC channels present in astrocytes; settings: ref Chen et al., 2003; cited from earlier work
TrpM4b = settings: ref Nilius et al., 2004, cited from earlier work
[4] = tested on: Ca^2+- and ATP-sensitive nonselective cation channels (CA-NSCs); experiment: Excised inside-out patch recording of CA-NSC channel gating; assay type: biochemical, rat; settings: for Inhibition of Po / effect on gating (in words): cytosolic exposure, Fig. 3 A; for Prevention of inhibition by concomitantly added ATP (in words): Fig. 3 B, 100 μM ATP for PI(4,5)P2
TrpM2 = settings: cytosolic, ref Perraud et al., 2001, Sano et al.; cited from earlier work
[5] = Decay of decavanadate in bath solution measured by photometry; assay type: physicochemical; settings: pH = 7.1, T = 25°C
Procedure, shortened: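 DV stock is 50 mM Na3VO4 brought to pH 2.0, kept at +4°C, used within 24 h and diluted into bath under 90 min before use. Spectra of 1 mM Na3VO4 in bath (pH 7.1, 25°C) are taken 0–8 h after preparation against a boiled same-composition blank. DV is tracked as peak absorbance at ~390 nm, and the decay is single-exponential fitted.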

[6] = tested on: Ca^2+- and ATP-sensitive nonselective cation channels (CA-NSCs); settings: read-out: [Ca2+]i required for half-maximal activation; freshly excised channels; ref Csanády and Adam-Vizi, 2003; cited from earlier work
[7] = read-out: K1/2 for inhibition of opening rate, 1 mM Ca2+ i, Vm −40 mV, no DV, Hill fit, deactivated channels
[8] = 70 μM DV, NaCl pipette, KCl bath

Predicted decrease in nucleotide affinity brought upon by DV binding [2]: ~10^5 fold
IC50 [4, 7]: 4.3 ± 0.5 µM
Molecule: Nc1ncnc2c1ncn2[C@@H]1O[C@H](COP(=O)(O)OP(=O)(O)O)[C@@H](O)[C@H]1O [ADP]
Effect on the i([DV]) dose response curve (in words) [1]: not altered
Nucleotide sensitivity of astrocyte CA-NSC channels (in words) [3]: insensitive
Inhibition of TrpM4b (in words) (TrpM4b): the most potent inhibitor
Increase of K1/2 for inhibition of Po caused by DV ([4]; ~1.6 μM DV vs no DV): ~20 ×

Molecule: Nc1ncnc2c1ncn2[C@@H]1O[C@H](COP(=O)(O)OP(=O)(O)NP(=O)(O)O)[C@@H](O)[C@H]1O [AMPPNP]
Inhibition of Po / effect on gating (in words) ([4]; 1 mM Ca2+ i, −40 mV): effectively inhibited

Molecule: [O]=[V]([O-])([O-])[O-] [orthovanadate]
Increase in single-channel current size ([1]; 1-mM orthovanadate solution (untreated, contains trace DV)): ~30%
Effect of vanadate solution on CA-NSC gating (in words) ([4]; 1-mM vanadate solution, 1 mM Ca2+ i): robust stimulation of channel gating to a Po close to unity

Molecule: NC(=O)c1ccc[n+]([C@@H]2O[C@H](COP(=O)([O-])OP(=O)(O)OC[C@H]3O[C@@H](n4cnc5c(N)ncnc54)[C@H](O)[C@@H]3O)[C@@H](O)[C@H]2O)c1 [NAD^+]
Inhibition of Po / effect on gating (in words) ([4]; 1 mM Ca2+ i, −40 mV): inhibited to a variable extent
Effect on TrpM2 (in words) (TrpM2): activated

Molecule: Nc1ncnc2c1ncn2[C@@H]1O[C@H](COP(=O)(O)OP(=O)(O)OC[C@H]2O[C@@H]([n+]3cccc(C(=O)O)c3)[C@H](O)[C@@H]2O)[C@@H](O)[C@H]1OP(=O)(O)O [NAADP]
Inhibition of Po / effect on gating (in words) ([4]; 1 mM Ca2+ i, −40 mV): inhibited to a variable extent

Molecule: O=P(O)(O)OP(=O)(O)O [pyrophosphate]
Inhibition ([4]; 2 mM, n = 4): 92 ± 2%

Predicted decrease in nucleotide affinity brought upon by DV binding [2]: ~10^3 fold
IC50 [4, 7]: 1.1 ± 0.2 µM
Molecule: Nc1ncnc2c1ncn2[C@@H]1O[C@H](COP(=O)(O)O)[C@@H](O)[C@H]1O [AMP]
Effect on the i([DV]) dose response curve (in words) [1]: not altered
Nucleotide sensitivity of astrocyte CA-NSC channels (in words) [3]: insensitive
Po ([4]; 1 mM AMP in the presence of ~8 μM DV): ~0.25
Increase of K1/2 for inhibition of Po caused by DV ([4]; ~8 μM DV vs no DV): ~90 ×

Molecule: NC(=O)C1=CN([C@@H]2O[C@H](COP(=O)(O)OP(=O)(O)OC[C@H]3O[C@@H](n4cnc5c(N)ncnc54)[C@H](OP(=O)(O)O)[C@@H]3O)[C@@H](O)[C@H]2O)C=CC1 [NADPH]
Inhibition of Po / effect on gating (in words) ([4]; 1 mM Ca2+ i, −40 mV): inhibited to a variable extent

Molecule: O=c1ccn([C@@H]2O[C@H](COP(=O)(O)OP(=O)(O)OP(=O)(O)O)[C@@H](O)[C@H]2O)c(=O)[nH]1 [UTP]
Inhibition of TrpM4b (in words) (TrpM4b): poor inhibitors
Inhibition of Po / effect on gating (in words) ([4]; 1 mM Ca2+ i, −40 mV): compatible with inhibition

Molecule: Nc1nc2c(ncn2[C@@H]2O[C@H](COP(=O)(O)OP(=O)(O)OP(=O)(O)O)[C@@H](O)[C@H]2O)c(=O)[nH]1 [GTP]
Inhibition of TrpM4b (in words) (TrpM4b): poor inhibitors
Inhibition of Po / effect on gating (in words) ([4]; 1 mM Ca2+ i, −40 mV): compatible with inhibition

Molecule: NC(=O)c1ccc[n+]([C@@H]2O[C@H](COP(=O)([O-])OP(=O)(O)OC[C@H]3O[C@@H](n4cnc5c(N)ncnc54)[C@H](OP(=O)(O)O)[C@@H]3O)[C@@H](O)[C@H]2O)c1 [NADP^+]
Inhibition of Po / effect on gating (in words) ([4]; 1 mM Ca2+ i, −40 mV): inhibited to a variable extent

Molecule: O=P(O)(O)O [Pi, Inorganic phosphate]
Prevention of inhibition by concomitantly added ATP (in words) [4]: none
Inhibition of Po / effect on gating (in words) ([4]; 1 mM Ca2+ i, −40 mV): had little effect

Molecule: phosphatidyl inositol 4,5-bisphosphate [PI(4,5)P2]
Inhibition of Po / effect on gating (in words) ([4]; 1 mM Ca2+ i, −40 mV): affected neither CA-NSC gating

EC50 ([1]; read-out: K1/2 for stimulation of single-channel conductance, no nucleotides (control), −40 mV): 1.7 ± 0.3 µM
EC50 ([4]; read-out: K1/2 for stimulation of Po, 1 mM Ca2+ i, −40 mV, no nucleotides): 0.09 µM
Time constant of decay in bath solution [5]: ~4 h
Molecule: [O]=[V]([O-])([O-])[O][V]1(=[O])[O][V]2(=[O])[O][V](=[O])([O][V](=[O])([O-])[O-])[O][V](=[O])([O]2)[O][V]2(=[O])[O][V](=[O])([O][V](=[O])([O-])[O-])[O][V](=[O])([O]1)[O]2 (stereo not drawn) [DV, decavanadate]
Increase of single-channel (slope) conductance relative to control [1, 8]: 34 ± 2% and ~30%
Reversal potential [1, 8]: −1 ± 2 mV
Slope conductance [1, 8]: 42 ± 3 pS
Asymptotic conductance at negative potentials ([1]; 70 μM DV, NaCl pipette, NMDG-Cl bath, n = 3): 36 ± 0.5 pS
K1/2 for conductance relative to K1/2 for stimulation of gating ([1]; higher): ~20 fold
Increase of K1/2 for stimulation of Po caused by nucleotide ([4]; 1 mM ADP vs control): ~80 ×
Increase of K1/2 for stimulation of Po caused by nucleotide ([4]; 1 mM AMP vs control): ~270 ×
Increase of K1/2 for stimulation of Po caused by nucleotide ([4]; 1 mM ATP vs control): ~35 ×

Molecule: O=P(O)(O)OC[C@H]1O[C@H](OP(=O)(O)OP(=O)(O)O)[C@H](O)[C@@H]1O [PRPP, phospho-ribosyl-PP]
Prevention of inhibition by concomitantly added ATP (in words) [4]: none
Inhibition of Po / effect on gating (in words) ([4]; 1 mM Ca2+ i, −40 mV): failed to inhibit channel activity

Molecule: O=C[C@H](O)[C@H](O)[C@H](O)COP(=O)(O)O [ribose-5P]
Prevention of inhibition by concomitantly added ATP (in words) [4]: none
Inhibition of Po / effect on gating (in words) ([4]; 1 mM Ca2+ i, −40 mV): failed to inhibit channel activity

Molecule: N=c1c2ncn3c2ncn1[C@@H]1O[C@H](COP(=O)(O)OP(=O)(O)OC[C@H]2O[C@@H]3[C@H](O)[C@@H]2O)[C@@H](O)[C@H]1O [cADP-ribose]
Prevention of inhibition by concomitantly added ATP (in words) [4]: none
Inhibition of Po / effect on gating (in words) ([4]; 1 mM Ca2+ i, −40 mV): failed to inhibit channel activity

Molecule: Nc1nc2c(ncn2[C@@H]2O[C@@H]3COP(=O)(O)O[C@H]3[C@H]2O)c(=O)[nH]1 [cGMP]
Prevention of inhibition by concomitantly added ATP (in words) [4]: none
Inhibition of Po / effect on gating (in words) ([4]; 1 mM Ca2+ i, −40 mV): failed to affect gating

Molecule: NC(=O)C1=CN([C@@H]2O[C@H](COP(=O)(O)OP(=O)(O)OC[C@H]3O[C@@H](n4cnc5c(N)ncnc54)[C@H](O)[C@@H]3O)[C@@H](O)[C@H]2O)C=CC1 [NADH]
Inhibition of Po / effect on gating (in words) ([4]; 1 mM Ca2+ i, −40 mV): inhibited to a variable extent

Molecule: Nc1ncnc2c1ncn2[C@@H]1O[C@H](CO)[C@@H](O)[C@H]1O [Ado, adenosine]
Prevention of inhibition by concomitantly added ATP (in words) [4]: none
Inhibition of Po / effect on gating (in words) ([4]; 1 mM Ca2+ i, −40 mV): inhibited only at high concentrations

Molecule: Nc1ncnc2c1ncn2[C@@H]1O[C@H](COP(=O)(O)OP(=O)(O)OC[C@H]2OC(O)[C@H](O)[C@@H]2O)[C@@H](O)[C@H]1O (stereo partly drawn) [ADP-ribose]
Inhibition of Po / effect on gating (in words) ([4]; 1 mM Ca2+ i, −40 mV): inhibited to a variable extent
Effect on TrpM2 (in words) (TrpM2): activated

Predicted decrease in nucleotide affinity brought upon by DV binding [2]: ~200 fold
IC50 ([4]; read-out: K1/2 for inhibition of Po, 1 mM Ca2+ i, −80 mV): 7.3 ± 1 µM
IC50 ([4]; read-out: K1/2 for inhibition of Po, 10 mM Ca2+ i, −40 mV): 52 ± 6 µM
IC50 ([4]; read-out: K1/2 for inhibition of Po, freshly excised (~10 s) channels in 100 μM Ca2+, −40 mV, tentative analysis): 34 ± 3 µM
IC50 [4, 7]: 11 ± 2 µM
IC50 ([4]; read-out: K1/2 for inhibition of opening rate, 1 mM Ca2+ i, −80 mV): 8.4 ± 2 µM
IC50 ([4]; read-out: K1/2 for inhibition of opening rate, 10 mM Ca2+ i, −40 mV): 14 ± 5 µM
IC50 ([4]; read-out: K1/2 for inhibition of opening rate, freshly excised (~10 s) channels in 100 μM Ca2+, −40 mV, tentative analysis): 15 ± 2 µM
Molecule: Nc1ncnc2c1ncn2[C@@H]1O[C@H](COP(=O)(O)OP(=O)(O)OP(=O)(O)O)[C@@H](O)[C@H]1O [ATP]
Effect on the i([DV]) dose response curve (in words) [1]: not altered
Nucleotide sensitivity of astrocyte CA-NSC channels (in words) [3]: inhibited
Fraction of TrpM4b current insensitive to nucleotide (TrpM4b; even millimolar [ATP]): ~20%
Increase of K1/2 for inhibition of Po ([4]; 10 mM vs 1 mM Ca2+ i): ~3 fold
Opening rate (normalized) ([4]; (b) 10 μM total ATP, 1 mM free Ca2+, 2 mM free Mg2+): 0.62 ± 0.12 (n = 3)
Opening rate (normalized) ([4]; (c) 10 μM total ATP, 10 mM free Ca2+, 2.01 mM free Mg2+): 0.61 ± 0.10 (n = 4)
Opening rate (normalized) ([4]; (d) 100 μM total ATP, 1 mM free Ca2+, 0.184 mM free Mg2+): 0.094 ± 0.043 (n = 6)
Opening rate (normalized) ([4]; (e) 100 μM total ATP, 1 mM free Ca2+, 2.03 mM free Mg2+): 0.10 ± 0.03 (n = 14)
Opening rate (normalized) ([4]; (f) 100 μM total ATP, 1 mM free Ca2+, 9.91 mM free Mg2+): 0.16 ± 0.06 (n = 6)
Increase of K1/2 for inhibition of Po caused by DV ([4]; ~1.6 μM DV vs no DV): ~40 ×
Decrease of K1/2 for inhibition of Po ([4]; −80 mV vs −40 mV): ≈ 2 fold

Molecule: [Ca+2] [Ca^2+]
EC50 [6]: ~20 µM
